Measurements: the EternaBench riboswitch data

System: MS2 coat protein
Assay: apparent Kd, MS2 coat protein; higher = weaker binding; RNA-MaP array; FMN 200 µM where present
Outline: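 The titrant was SNAP-549-labelled MS2 coat protein, run from 0.7 or 1.5 nM in doubling steps to 3 µM. It was applied to designs transcribed by stalled E. coli RNA polymerase on Illumina sequencing-chip clusters, without ligand first and then with constant ligand, in 100 mM Tris-HCl pH 7.5, 80 mM KCl, 4 mM MgCl2, BSA, DTT, yeast tRNA and Tween-20. The apparent Kd is the median of filtered per-cluster binding-curve fits, with green signal normalised to red-channel RNA signal and control-cluster median Fmax.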

[1] = designed as: OFF switch for flavin mononucleotide, no ligand
[2] = ligand present: flavin mononucleotide, designed as: OFF switch for flavin mononucleotide
[3] = designed as: ON switch for flavin mononucleotide, no ligand
[4] = ligand present: flavin mononucleotide, designed as: ON switch for flavin mononucleotide

Sequence	apparent Kd [1]	apparent Kd [2]	apparent Kd [3]	apparent Kd [4]
GUUGUUCGAGGAUAUACAUGAGGAUCACCCAUGUGUGUUGUGGGCGACGUUCGUUUAUGUAGAAGGCGAGCGGC	63.3 nM	92.1 nM	–	–
AGCGUGUUAGGAUAUACACGACGCUGGGUAGCUAGCGGAGGGUAGAAGGGACAUGAGGAUCACCCAUGUUCGGG	74.1 nM	105 nM	–	–
CAGUACUGAGGAUAUACAUGAGGAUCACCCAUGUGUUCCAGCUAGGAAACUAGCAAAAGUAGAAGGCAGUACUG	27.5 nM	589 nM	–	–
CGGUACUGAGGAUAUACAUGAGGAUCACCCAUGUGUUCUAGCUAGCGUACUGGCUAUUGUAGAAGGCGGUGCUG	17.5 nM	99.8 nM	–	–
GACGGUGAUGUAGGAUAUACGCUGGAAUACAGCGUAGAAGGACAUGAGGAUCACCCAUGUAAAGUGUCUCCAAAUAACACCGUC	31.5 nM	90.8 nM	–	–
AUAUCAAGCAAGGAUAUGCAAAUGGUUAUUUAUGCAGAAGGUGCAACAUGAGGAUCACCCAUGUUUCUGGGUUU	64.4 nM	101 nM	–	–
AUCAGCUCGUCAGGAUAUAUGUCACUGCUUCGGCAGUGUGGUAAGAUCACAUGAGGAUCACCCAUGUAGAAGGGACGAGCUGAU	29.7 nM	78 nM	–	–
AGAUUCAUGGCCCGUUUGGGCCCACAUGAGGAUCACCCAUGUGAGGAUAUGACGUACCUGACUCGUCAGAAGGCGCAUGCGAAA	7.45 nM	16.7 nM	–	–
AUUUUGUGAGGAUAUUAGUUGUAGAAAAUUGUUAGUAUAGCUGAGAAGGCACAUGAGGAUCACCCAUGUACAUC	18 nM	57.9 nM	–	–
ACAUGAUACAAGAAGGAUGUAUUUGAUUUGAUCAUAGGAUAUUGUUAUAUUGUUUACUCUAAUAACAUGAGGAUCACCCAUGUA	–	–	7.04 nM	6.95 nM
UUGGACGUCGUAGGAUUUGUAGGAUAUUCCUACAUGAGGAUCACCCAUGUUGACAUGGAAGAAGGACAGAAGGACGAUGUCCAU	–	–	87.3 nM	5.51 nM
AAAAAACAUGAGGAUCACCCAUGUCCAAAAAAAAAAGGAUAUGCAAAAAAAAAAAAAAAAGCAGAAGGUUUAAAAA	–	–	68.4 nM	74.7 nM
GUCCUUUCUGAGGAUAUUAUCUGGUUCGAUUGAUAAGAAGGCAGUACAUGAGGAUCACCCAUGUGGUUCGUUUG	115 nM	268 nM	–	–
AGGGUGGGCUCAGGAUAUCAGGGAGAGAUGUGGACAUGAGGAUCACCCAUGUACCAGUGUUGUCAUGAGAAGGGAGAUACUGUA	–	–	52.7 nM	28 nM
GUAUGAGCGAUAGGAUAUACUGAGAUUGAAUGGGUAGAAGGAUCUCUUGUGGGAAAGACAUGAGGAUCACCCAUGUCACGGGCC	–	–	122 nM	130 nM
UCCACUGCUGAGAAGGGAUACGUGUGGUUCGCAUCAGGAUAUCGAUACAGUGCAGCAUGAGGACAUGAGGAUCACCCAUGUAUU	–	–	24.6 nM	13.4 nM
CAGGUAGACUGAGGAUAUACAAUAAACAGCUAGUCUAUCUAGCUGUCUACAUGAGGAUCACCCAUGUAGAAGGCAGUCUGCCUG	17 nM	17.4 nM	–	–
CCUUCACAUGAGGAUCACCCAUGUCCUAGUCCGUCAGGAUAUAGCCUGCAUCCGCUGUGGCUAGAAGGGACUGCUG	–	–	135 nM	207 nM
CGGCGCUGUUGAGAGGAUAUGCGGUGAUGGACAUGAGGAUCACCCAUGUUAGCGAUAGCAUUACGGUAGAAGGCUCUACAGCUGU	–	–	28.1 nM	16.7 nM
GGGAGGUCAGGAUAUGCAUGGCGGGACUUGCGUCGUGGCGUGCAGAAGGGACAUGAGGAUCACCCAUGUGGAGA	127 nM	252 nM	–	–
GUAGCAUACCGAGGAUAUUCAUACCGGAAACGGACAUGAGGAUCACCCAUGUGGCGAAAGCCUUGGGAGAAGGCGGAAUGCUAC	–	–	552 nM	25.1 nM

Sequence	apparent Kd [1]	apparent Kd [2]	apparent Kd [3]	apparent Kd [4]
CUUUUGUGAGGAUAUCAGUUGUAAAUAAAUAAAAUUACUACUGAGAAGGCACAUGAGGAUCACCCAUGUUCCUC	38.1 nM	198 nM	–	–
CUCAUGUCAGGAUAUCAGUAGUAAAAAAAUAAAAUUACUACUGAGAAGGGACAUGAGGAUCACCCAUGUCCUGG	95.8 nM	17.9 nM	–	–
GAAUGGGUAGAGGAUAUCGCCAUUUCAUCGAGGUGAGAAGGUUACACAUGAGGAUCACCCAUGUCGCCAUUAGC	66.5 nM	56.7 nM	–	–
AACAAUCUAUCUGAGGAUAUCAUGAAAAAAACAUGAGGAUCACCCAUGUGCAGGAAAACUGCAUAUGAGAAGGCAGAUAGAUUGG	–	–	618 nM	31.6 nM
GCCAGUUAUGUAGGAUAUGCGCAGCGAGCCUGAGCAGAAGGACAUGAGGAUCACCCAUGUGUUGCGGUUUGAGUACUGAUCGCU	24.6 nM	130 nM	–	–
UGUUGUAUUACAGGAUAUCUAUUGGUUUUAUUUAGAGAAGGGUAUUCACAUGAGGAUCACCCAUGUAUAUACGAGGAAGUUGUG	–	–	60.5 nM	66.9 nM
UCGAGCAGGGAAUGGUCGCUGAAGUAGGAUAUCCGCGUGGCCGUCCACAUGAGGAUCACCCAUGUGGAGAAGGGCUACAGCGAA	6.07 nM	6.58 nM	–	–
UGAGCUGAAGGAUAUGCGUAAUCUCGGUGACGAGUAGAUCUACAUGAGGAUCACCCAUGUAGAAGGUCAGUUCU	15.5 nM	17.5 nM	–	–
ACGGCCUUACAUGAGGAUCACCCAUGUGAGUAUGGAGUUACACAGGAUAUCCGCGUGGCAGGCAAGGAGAAGGGUGUAUUAGGA	–	–	70 nM	21.9 nM
CGAAAAUUUCAGAAGGACCGAUUCCACAUGAGGAUCACCCAUGUCGAUGGUAGGAUAUGGAGUUGUGGACAGGGCGGAUGUUCC	–	–	46.3 nM	8.39 nM
AUCAGCUCGUCAGGAUAUACGUCACUGCGUCAGCAGUGUGGUAAGAUCACAUGAGGAUCACCCAUGUAGAAGGGACGAGCAGAU	13.7 nM	262 nM	–	–
GUCAGCUCGUGAGGAUAUACAACACUGCUUCAGCAGUGUAUUAAGAUCACAUGAGGAUCACCCAUGUAGAAGGCACGAGCUGAU	13.8 nM	242 nM	–	–
AGUUUUGUACAUGAGGAUCACCCAUGUUAAUAUGUGGUAGUCAGAAGGCAUUGUUAGUGUUUAUAUGAGGAUAUGAUUAUUCAG	–	–	41.1 nM	16.4 nM
CAAUUCCGAGGAUAUACAUGAGGAUCACCCAUGUCGGGCCUCAGCGUUUAGCGCGUAAGUAGAAGGUGGGUUUC	30.4 nM	41.1 nM	–	–
UUCGCUGUGGUGUGGCGAGGCUCGUAAGAAGGGUGAUGCACAUGAGGAUCACCCAUGUAAGCCUUACAGGAUAUUGCUAGCCGA	–	–	539 nM	195 nM
UUAUUUAUGUAAGGAUAUCGAUGAUAUACACAUCCGACAUGAGGAUCACCCAUGUUUUAUUUUGUCGAGAAGGUACAUUGUCGG	–	–	56.2 nM	47 nM
GGUACCAUCGCAGGAUAUGGUAUCCUUUGGGUACCAGAAGGGUGAUAACAUGAGGAUCACCCAUGUGGUACCGGGCGUGAGCCC	–	–	29 nM	970 nM
AUGUAGGAAGGAUAUAUAUGGAGCAUGCGUCUCUGAACAUUACAUGAGGAUCACCCAUGUAGAAGGUCCGCGGA	24.1 nM	33.1 nM	–	–
CCAGGCUGUGUGAGGAUAUGCUGGUCCUUGGAUCAGCAGAAGGCACAUGAGGAUCACCCAUGUGAAUAGCUUGG	16.9 nM	30 nM	–	–
GCUGCAUAGUCAGGAUAUGCAAAGUAAUGUAUGGAAACAUACAUUACAACAUGAGGAUCACCCAUGUAGAAGGGACUGUGCAGU	13.9 nM	12.2 nM	–	–
GUGUGAAUAAGAGGAUAUAUACAACAUGAGGAUCACCCAUGUACCCGUGUAGUAGAAGGUUUGUUUUUAUAUAAUAUUAUAUUU	–	–	27.4 nM	22.8 nM
